Assay results: ChEMBL document CHEMBL3576799, “Aranciamycins I and J, Antimycobacterial Anthracyclines from an Australian Marine-Derived Streptomyces sp” (J Nat Prod, 2015)
In brackets after ≈: the same amount, converted by molar mass.

Legend:
Bacillus spizizenii = experiment: Antibacterial activity against Bacillus subtilis ATCC 6633 after 24 hrs by spectrophotometric analysis; format: functional, organism-based; details: ATCC 6633, 24 h
Escherichia coli = experiment: Antibacterial activity against Escherichia coli ATCC 11775 after 24 hrs by spectrophotometric analysis; format: functional, organism-based; details: DSM 30083 = JCM 1649 = ATCC 11775, 24 h
Candida albicans = experiment: Antifungal activity against Candida albicans ATCC 90028 after 48 hrs by spectrophotometric analysis; format: functional, organism-based; details: ATCC 90028, 48 h
Staphylococcus aureus [1] = experiment: Antibacterial activity against Staphylococcus aureus ATCC 9144 after 24 hrs by spectrophotometric analysis; format: functional, organism-based; details: ATCC 9144, 24 h
HepG2 = experiment: Cytotoxicity against human HepG2 cells assessed as growth inhibition after 48 hrs by MTT assay; format: functional, cell-based; details: HepG2, 48 h
Method in brief: (§1)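 Modified MTT assay on adherent human cancer lines: SW620 (epithelial-like colorectal carcinoma), NCI-H460 (epithelial-like lung carcinoma), KB-3-1 (epithelial-like cervix carcinoma) and HepG2 (hepatocellular carcinoma). Output given as IC50.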

SW-620 = experiment: Cytotoxicity against human SW620 cells assessed as growth inhibition after 48 hrs by MTT assay; format: functional, cell-based; details: SW-620, 48 h; method in brief: as §1
Pseudomonas aeruginosa = experiment: Antibacterial activity against Pseudomonas aeruginosa ATCC 10145 after 24 hrs by spectrophotometric analysis; format: functional, organism-based; details: ATCC 10145, 24 h
NCI-H460 = experiment: Cytotoxicity against human NCI-H460 cells assessed as growth inhibition after 48 hrs by MTT assay; format: functional, cell-based; details: NCI-H460, 48 h; method in brief: as §1
Staphylococcus aureus [2] = experiment: Antibacterial activity against Staphylococcus aureus ATCC 25923 after 24 hrs by spectrophotometric analysis; format: functional, organism-based; details: ATCC 25923, 24 h
Bacillus subtilis = experiment: Antibacterial activity against Bacillus subtilis ATCC 6051 after 24 hrs by spectrophotometric analysis; format: functional, organism-based; details: ATCC 6051, 24 h
[3] = Cytotoxicity against human KB-3-1 cells assessed as growth inhibition after 48 hrs by MTT assay; format: functional, cell-based; details: KB 3-1, 48 h; method in brief: as §1

SMILES: C[C@@H]1O[C@@H](O[C@H]2C[C@](C)(O)Cc3cc4c(c(O)c32)C(=O)c2c(O)cccc2C4=O)[C@H](O)[C@H](O)[C@H]1O
- IC50 (Bacillus spizizenii): 3 µM
- MIC (Bacillus spizizenii): 7.5 µM (≈ 3.65 µg/mL)
- IC50 (Escherichia coli): > 30 µM
- MIC (Escherichia coli): > 30 µM
- IC50 (Candida albicans): > 30 µM
- MIC (Candida albicans): > 30 µM
- IC50 (Staphylococcus aureus [1]): > 30 µM
- MIC (Staphylococcus aureus [1]): > 30 µM
- IC50 (HepG2): 12 µM
- IC50 (SW-620): 7.5 µM
- IC50 (Pseudomonas aeruginosa): > 30 µM
- MIC (Pseudomonas aeruginosa): > 30 µM
- IC50 (NCI-H460): 9 µM
- IC50 (Staphylococcus aureus [2]): > 30 µM
- MIC (Staphylococcus aureus [2]): > 30 µM
- IC50 (Bacillus subtilis): 1.1 µM
- MIC (Bacillus subtilis): 3.7 µM (≈ 1.8 µg/mL)
- IC50 [3]: > 30 µM

SMILES: CO[C@H]1[C@H](O[C@@H]2c3c(cc4c(c3O)C(=O)c3c(O)cccc3C4=O)C(=O)[C@@](C)(O)[C@H]2OC)O[C@@H](C)[C@H](O)[C@H]1O [ARANCIAMYCIN]
- IC50 (Bacillus spizizenii): 5.8 µM
- MIC (Bacillus spizizenii): 15 µM (≈ 8.17 µg/mL)
- IC50 (Escherichia coli): > 30 µM
- MIC (Escherichia coli): > 30 µM
- IC50 (Candida albicans): > 30 µM
- MIC (Candida albicans): > 30 µM
- IC50 (Staphylococcus aureus [1]): > 30 µM
- MIC (Staphylococcus aureus [1]): > 30 µM
- IC50 (HepG2): 18 µM
- IC50 (SW-620): > 30 µM
- IC50 (Pseudomonas aeruginosa): > 30 µM
- MIC (Pseudomonas aeruginosa): > 30 µM
- IC50 (NCI-H460): > 30 µM
- IC50 (Staphylococcus aureus [2]): > 30 µM
- MIC (Staphylococcus aureus [2]): > 30 µM
- IC50 (Bacillus subtilis): 6 µM
- MIC (Bacillus subtilis): 15 µM (≈ 8.17 µg/mL)
- IC50 [3]: > 30 µM

SMILES: CO[C@H]1[C@H](O[C@H]2C[C@](C)(O)Cc3cc4c(c(O)c32)C(=O)c2c(O)cccc2C4=O)O[C@@H](C)[C@H](O)[C@H]1O
- IC50 (Bacillus spizizenii): 2.4 µM
- MIC (Bacillus spizizenii): 7.5 µM (≈ 3.75 µg/mL)
- IC50 (Escherichia coli): > 30 µM
- MIC (Escherichia coli): > 30 µM
- IC50 (Candida albicans): > 30 µM
- MIC (Candida albicans): > 30 µM
- IC50 (Staphylococcus aureus [1]): > 30 µM
- MIC (Staphylococcus aureus [1]): > 30 µM
- IC50 (HepG2): > 30 µM
- IC50 (SW-620): > 30 µM
- IC50 (Pseudomonas aeruginosa): > 30 µM
- MIC (Pseudomonas aeruginosa): > 30 µM
- IC50 (NCI-H460): > 30 µM
- IC50 (Staphylococcus aureus [2]): > 30 µM
- MIC (Staphylococcus aureus [2]): > 30 µM
- IC50 (Bacillus subtilis): 2.8 µM
- MIC (Bacillus subtilis): 7.5 µM (≈ 3.75 µg/mL)
- IC50 [3]: > 30 µM

SMILES: CO[C@H]1[C@H](O[C@H]2C[C@](C)(O)C(=O)c3cc4c(c(O)c32)C(=O)c2c(O)cccc2C4=O)O[C@@H](C)[C@H](O)[C@H]1O
- IC50 (Bacillus spizizenii): 2.8 µM
- MIC (Bacillus spizizenii): 7.5 µM (≈ 3.86 µg/mL)
- IC50 (Escherichia coli): > 30 µM
- MIC (Escherichia coli): > 30 µM
- IC50 (Candida albicans): > 30 µM
- MIC (Candida albicans): > 30 µM
- IC50 (Staphylococcus aureus [1]): > 30 µM
- MIC (Staphylococcus aureus [1]): > 30 µM
- IC50 (HepG2): 12 µM
- IC50 (SW-620): 10 µM
- IC50 (Pseudomonas aeruginosa): > 30 µM
- MIC (Pseudomonas aeruginosa): > 30 µM
- IC50 (NCI-H460): > 30 µM
- IC50 (Staphylococcus aureus [2]): > 30 µM
- MIC (Staphylococcus aureus [2]): > 30 µM
- IC50 (Bacillus subtilis): 2.4 µM
- MIC (Bacillus subtilis): 7.2 µM (≈ 3.7 µg/mL)
- IC50 [3]: > 30 µM
